Data taken from ChEMBL document CHEMBL1145212, “Fluorinated diaryl sulfides as serotonin transporter ligands: synthesis, structure-activity relationship study, and in vivo evaluation of fluorine-18-labeled compounds as PET imaging agents” (J Med Chem, 2005).
pKi: −log10 of the molar value.

Legend:
Assay type in all cases: cell-based
[1] = target: Sodium-dependent serotonin transporter (Homo sapiens, UniProt P31645); assay: In vitro displacement of [3H]paroxetine from human serotonin transporter expressed in HEK293 cells
[2] = target: Sodium-dependent noradrenaline transporter (Homo sapiens, UniProt P23975); assay: In vitro displacement of [3H]nisoxetine from human norepinephrine transporter expressed in HEK293 cells
In short: (§1)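 Competitive binding using cloned human transporters expressed in HEK-293 cells. NET was labelled with [³H]nisoxetine and DAT with [³H]GBR12935, following a previously published procedure.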

[3] = target: Sodium-dependent dopamine transporter (Homo sapiens, UniProt Q01959); assay: In vitro displacement of [3H]GBR-12935 from human dopamine transporter expressed in HEK293 cells; in short: as §1
Sodium-dependent dopamine transporter, sequence (Q01959 whole entry): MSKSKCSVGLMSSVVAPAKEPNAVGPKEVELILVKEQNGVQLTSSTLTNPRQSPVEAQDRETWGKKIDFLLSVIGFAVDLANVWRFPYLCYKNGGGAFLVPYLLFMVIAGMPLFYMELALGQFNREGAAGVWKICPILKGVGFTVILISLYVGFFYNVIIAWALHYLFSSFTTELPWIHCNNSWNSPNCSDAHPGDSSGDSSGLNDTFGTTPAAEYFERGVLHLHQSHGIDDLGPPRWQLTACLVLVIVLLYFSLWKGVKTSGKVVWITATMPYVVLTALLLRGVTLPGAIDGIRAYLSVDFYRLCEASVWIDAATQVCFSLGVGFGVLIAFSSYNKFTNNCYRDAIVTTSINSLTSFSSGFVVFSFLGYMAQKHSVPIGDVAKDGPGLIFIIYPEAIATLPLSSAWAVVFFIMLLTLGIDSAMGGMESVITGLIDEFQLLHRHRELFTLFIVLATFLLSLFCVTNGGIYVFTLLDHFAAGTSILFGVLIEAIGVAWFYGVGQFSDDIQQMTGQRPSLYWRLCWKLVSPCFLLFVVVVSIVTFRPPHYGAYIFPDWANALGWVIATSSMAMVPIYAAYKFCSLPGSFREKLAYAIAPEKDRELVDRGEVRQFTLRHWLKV

Sodium-dependent serotonin transporter, sequence (P31645 whole entry): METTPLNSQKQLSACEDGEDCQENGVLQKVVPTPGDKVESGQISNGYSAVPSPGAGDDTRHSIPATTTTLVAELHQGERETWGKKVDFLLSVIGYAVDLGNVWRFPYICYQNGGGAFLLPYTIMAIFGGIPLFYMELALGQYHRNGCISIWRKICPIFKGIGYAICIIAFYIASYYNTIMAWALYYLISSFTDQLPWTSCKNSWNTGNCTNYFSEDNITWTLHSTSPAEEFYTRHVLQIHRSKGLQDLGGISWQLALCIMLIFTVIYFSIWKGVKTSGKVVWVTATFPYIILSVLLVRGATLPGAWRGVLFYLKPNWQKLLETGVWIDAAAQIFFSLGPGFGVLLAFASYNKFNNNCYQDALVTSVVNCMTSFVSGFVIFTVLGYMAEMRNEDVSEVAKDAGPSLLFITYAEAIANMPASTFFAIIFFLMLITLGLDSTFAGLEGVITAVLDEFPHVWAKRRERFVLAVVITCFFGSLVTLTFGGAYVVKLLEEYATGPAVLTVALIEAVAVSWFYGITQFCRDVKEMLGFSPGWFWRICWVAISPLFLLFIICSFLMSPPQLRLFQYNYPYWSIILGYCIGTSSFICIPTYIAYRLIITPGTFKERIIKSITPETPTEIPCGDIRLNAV
Sodium-dependent noradrenaline transporter, sequence (P23975 whole entry): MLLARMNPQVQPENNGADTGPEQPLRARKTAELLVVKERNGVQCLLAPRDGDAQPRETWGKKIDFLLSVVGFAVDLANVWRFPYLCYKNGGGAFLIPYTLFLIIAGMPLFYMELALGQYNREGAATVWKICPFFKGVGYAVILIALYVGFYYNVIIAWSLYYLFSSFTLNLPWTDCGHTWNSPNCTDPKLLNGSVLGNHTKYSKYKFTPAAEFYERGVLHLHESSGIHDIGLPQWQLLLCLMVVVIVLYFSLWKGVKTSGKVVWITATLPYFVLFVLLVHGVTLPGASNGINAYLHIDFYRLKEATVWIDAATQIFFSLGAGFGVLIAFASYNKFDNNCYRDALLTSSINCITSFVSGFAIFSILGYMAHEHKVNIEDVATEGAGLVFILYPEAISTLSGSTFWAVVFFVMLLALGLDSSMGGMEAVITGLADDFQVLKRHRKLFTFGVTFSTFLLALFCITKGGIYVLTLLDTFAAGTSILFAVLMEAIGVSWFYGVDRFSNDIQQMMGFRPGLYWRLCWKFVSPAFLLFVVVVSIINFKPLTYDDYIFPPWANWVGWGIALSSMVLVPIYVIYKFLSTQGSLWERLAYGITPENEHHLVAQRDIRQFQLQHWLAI

Structure (SMILES): Cc1ccc(Sc2ccccc2CNCCF)c(N)c1
- pKi [1]: 7.15
- pKi [2]: 5.41
- pKi [3]: 5.35
